The source made the active and inactive calls. The rule behind the calls is not given here.
Experiments:
[1] = Cytotoxicity against HELF assessed as cell viability after 6 days by MTT assay; assay type: cell-based; settings: human, HELF cells
Outline: (§1)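 HELF exposed to rising ODN concentrations (up to 10 μM) for 6 days; viable cells measured by MTT. CC50 taken as concentration that cuts viability to 50%.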

[2] = Antimicrobial activity against Murine cytomegalovirus (strain Smith) infected in compound pretreated mouse NIH 3T3 cells assessed as inhibition of viral replication; assay type: functional, cell-based; settings: Murid betaherpesvirus 1, NIH3T3
Outline: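 NIH 3T3 pretreated 1 h with ODN, infected with MCMV Smith (MOI 1); ODN kept after 2 h adsorption at 37°C. Harvest at 6 days p.i., sonication, plaque assay on NIH 3T3; IC50 from plaque reduction. Means ± SD, three experiments.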

Human alphaherpesvirus 1 [3] = experiment: Antimicrobial activity against Human herpesvirus 1 infected in compound pretreated HELF assessed as inhibition of viral replication at 0.1 uM; assay type: functional, organism-based
Outline: (§2)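 HELF pretreated with ODN (0.1 or 1 μM) 1 h before infection with a clinical HSV-1 isolate at MOI 0.1; ODN kept in medium after 2 h adsorption. Harvest at 48 h p.i., sonication, plaque titration on Vero cells. Means ± SD of three independent experiments.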

Human alphaherpesvirus 1 [4] = experiment: Antimicrobial activity against Human herpesvirus 1 infected in compound pretreated HELF assessed as inhibition of viral replication at 1 uM; assay type: functional, organism-based; outline: as §2
unidentified adenovirus = experiment: Antimicrobial activity against unidentified adenovirus infected in compound pretreated HELF assessed as inhibition of viral replication; assay type: functional, organism-based
Outline: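 HELF pretreated 1 h with ODN (0.1 or 1 μM), infected with an adenovirus clinical isolate (MOI 1); ODN kept after 2 h adsorption. Harvest at 4 days p.i., sonication, plaque titration on HELF. Means ± SD, three experiments.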

[5] = tested on: Vesicular stomatitis Indiana virus; experiment: Antimicrobial activity against Vesicular stomatitis Indiana virus infected in compound pretreated HELF assessed as inhibition of viral replication; assay type: functional, organism-based
Outline: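 HELFs exposed to ODN (0.1 or 1 μM) for 1 h, then infected with VSV serotype Indiana at MOI 1 (2 h adsorption, 37°C). ODN kept in the medium until 48 h p.i. Cells and supernatants were pooled, sonicated and titrated by plaque assay on HELFs. Data are means ± standard deviations of three independent experiments, duplicate wells.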

Human betaherpesvirus 5 [6] = experiment: Antimicrobial activity against Human cytomegalovirus AD169 infected in HELF assessed as inhibition of viral replication at 0.1 uM measured after 6 days post-infection; assay type: functional, organism-based
Human betaherpesvirus 5 [7] = experiment: Antimicrobial activity against Human cytomegalovirus AD169 infected in HELF assessed as inhibition of viral replication at 1 uM measured after 6 days post-infection; assay type: functional, organism-based
Human betaherpesvirus 5 [8] = experiment: Antimicrobial activity against Human herpesvirus 5 strain AD169 infected in HELF assessed as pp65 nuclear localization at 0.1 uM after 2 hrs […]; assay type: functional, organism-based
Human betaherpesvirus 5 [9] = experiment: Antimicrobial activity against 0.1 uM compound pretreated Human cytomegalovirus AD169 infected in HELF assessed as reduction in viral titer at 4 degC; assay type: functional, organism-based
Outline: (§3)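 HCMV AD169 (10^4 PFU) incubated with ODN at 0.1 μM at 4 or 37°C for various times; samples then diluted to bring ODN below an antivirally active level; residual infectivity titrated by plaque assay on HELF. Means ± SD of three independent experiments.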

Human betaherpesvirus 5 [10] = experiment: Antimicrobial activity against 0.1 uM compound pretreated Human cytomegalovirus AD169 infected in HELF assessed as reduction in viral titer 37 degC; assay type: functional, organism-based; outline: as §3
Human betaherpesvirus 5 [11] = experiment: Antimicrobial activity against Human cytomegalovirus AD169 infected in 0.1 uM compound pretreated HELF assessed as inhibition of viral replication measured after 6 days post-infection; assay type: functional, organism-based
Outline: (§4)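 HELF pretreated with ODN 1 h before infection with HCMV AD169 (MOI 1); ODN kept in medium after 2 h adsorption at 37°C. At 6 days p.i., cells plus supernatants sonicated and titrated by plaque assay on HELF; plaques counted microscopically, expressed as PFU/ml (log10) or % of control. IC50/IC90 by linear regression; duplicate wells, three independent experiments, means ± SD.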

Human betaherpesvirus 5 [12] = experiment: Antimicrobial activity against Human cytomegalovirus AD169 infected in 1 uM compound pretreated HELF assessed as inhibition of viral replication measured after 6 days post-infection; assay type: functional, organism-based; outline: as §4
Human betaherpesvirus 5 [13] = experiment: Antimicrobial activity against Human cytomegalovirus AD169 infected in compound pretreated HELF assessed as inhibition of viral replication measured after 6 days post-infection; assay type: functional, organism-based; settings: Human betaherpesvirus 5, AD169, HELF; outline: as §4
[14] = Cytotoxicity against HELF assessed as cell viability by MTT assay after 6 days at <=10 uM; assay type: cell-based; settings: human, 144 h; outline: as §1

Cc1cn([C@H]2C[C@H](OP(O)(O)=S)[C@@H](COP(O)(=S)O[C@H]3C[C@H](n4cc(C)c(=O)[nH]c4=O)O[C@@H]3COP(O)(=S)O[C@H]3[C@@H](O)[C@H](n4ccc(N)nc4=O)O[C@@H]3COP(O)(=S)O[C@H]3[C@@H](O)[C@H](n4cnc5c(=O)[nH]c(N)nc54)O[C@@H]3COP(O)(=S)O[C@H]3C[C@H](n4cc(C)c(=O)[nH]c4=O)O[C@@H]3COP(O)(=S)O[C@H]3[C@@H](O)[C@H](n4cnc5c(=O)[nH]c(N)nc54)O[C@@H]3COP(O)(=S)O[C@H]3C[C@H](n4cc(C)c(=O)[nH]c4=O)O[C@@H]3COP(O)(=S)O[C@H]3C[C@H](n4cc(C)c(=O)[nH]c4=O)O[C@@H]3COP(O)(=S)O[C@H]3C[C@H](n4cc(C)c(=O)[nH]c4=O)O[C@@H]3COP(O)(=S)O[C@H]3C[C@H](n4cc(C)c(=O)[nH]c4=O)O[C@@H]3COP(O)(=S)O[C@H]3[C@@H](O)[C@H](n4ccc(N)nc4=O)O[C@@H]3COP(O)(=S)O[C@H]3[C@@H](O)[C@H](n4cnc5c(=O)[nH]c(N)nc54)O[C@@H]3COP(O)(=S)O[C@H]3C[C@H](n4cc(C)c(=O)[nH]c4=O)O[C@@H]3COP(O)(=S)O[C@H]3[C@@H](O)[C@H](n4cnc5c(=O)[nH]c(N)nc54)O[C@@H]3COP(O)(=S)O[C@H]3C[C@H](n4cc(C)c(=O)[nH]c4=O)O[C@@H]3COP(O)(=S)O[C@H]3C[C@H](n4cc(C)c(=O)[nH]c4=O)O[C@@H]3COP(O)(=S)O[C@H]3C[C@H](n4cc(C)c(=O)[nH]c4=O)O[C@@H]3COP(O)(=S)O[C@H]3C[C@H](n4cc(C)c(=O)[nH]c4=O)O[C@@H]3COP(O)(=S)O[C@H]3[C@@H](O)[C@H](n4ccc(N)nc4=O)O[C@@H]3COP(O)(=S)O[C@H]3[C@@H](O)[C@H](n4cnc5c(=O)[nH]c(N)nc54)O[C@@H]3COP(O)(=S)O[C@H]3C[C@H](n4cc(C)c(=O)[nH]c4=O)O[C@@H]3COP(O)(=S)O[C@H]3[C@@H](O)[C@H](n4ccc(N)nc4=O)O[C@@H]3COP(O)(=S)O[C@H]3[C@@H](O)[C@H](n4cnc5c(=O)[nH]c(N)nc54)O[C@@H]3COP(O)(=S)O[C@H]3C[C@H](n4cc(C)c(=O)[nH]c4=O)O[C@@H]3CO)O2)c(=O)[nH]c1=O (stereo partly specified)
CC50 at 144 h [1]: > 10 µM | IC50 [2]: 20 nM | inhibition (Human alphaherpesvirus 1 [3]): inactive | inhibition (Human alphaherpesvirus 1 [4]): inactive | inhibition (unidentified adenovirus): inactive | inhibition [5]: inactive | inhibition (Human betaherpesvirus 5 [6]): inactive | inhibition (Human betaherpesvirus 5 [7]): inactive | inhibition (Human betaherpesvirus 5 [8]): Active | inhibition (Human betaherpesvirus 5 [9]): inactive | inhibition (Human betaherpesvirus 5 [10]): inactive | inhibition (Human betaherpesvirus 5 [11]): Active | inhibition (Human betaherpesvirus 5 [12]): Active | IC50 (Human betaherpesvirus 5 [13]): 30 nM | IC90 (Human betaherpesvirus 5 [13]): 220 nM | Activity [14]: Non-toxic
